Activity calls are given as the source filed them. No cut-off for these calls is given here.

For test [1], the system named is MCF7. Nature of the test: Induction of cell cycle arrest in 24 hrs serum-starved human MCF7 cells assessed as accumulation at G2-M phase at antiproliferative IC50 incubated for 24 hrs by propidium iodide staining based flow cytometry (reference value: 28 +/- 0.3%). Format: functional.
For test [2], the system named is A549. The test can be described thus: Antiproliferative activity against human A549 cells incubated for 3 days by sulforhodamine B assay. The class given is functional, cell-based. As to conditions: A549, 72 h. In outline:
(§1)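 Cells in DMEM with 10% heat-inactivated FBS, penicillin–streptomycin and 2 mM L-glutamine at 37 °C, 5% CO2. Seeded at 5 × 10^3 cells/cm2 in quadruplicate. After 24 h, exposed to increasing compound concentrations for 3 days. Fixed with cold 10% TCA, stained with 0.4% sulforhodamine in 1% acetic acid, dye solubilized in 10 mM Tris-base pH 10.5, OD read at 492 nm. IC50 by linear interpolation on semilog dose–response curve. Mean ± SEM of four independent determinations.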

For test [3], the system named is MCF7. Nature of the test: Induction of cell cycle arrest in 24 hrs serum-starved human MCF7 cells assessed as accumulation at G0-G1 phase at antiproliferative IC50 incubated for 24 hrs by propidium iodide staining based flow cytometry (reference value: 51 +/- 0.9%). Format: functional.
The subject of test [4] is T84. Nature of the test: Induction of apoptosis in 24 hrs serum-starved human T84 cells assessed as accumulation at subG1 phase at antiproliferative IC50 incubated for 24 hrs by propidium iodide staining based flow cytometry (reference value: 4 +/- 0.3%). Format: functional.
In test [5] the test system is MCF7. Nature of the test: Induction of cell cycle arrest in 24 hrs serum-starved human MCF7 cells assessed as accumulation at G0-G1 phase at 2 times antiproliferative IC50 incubated for 24 hrs by propidium iodide staining based flow cytometry (reference value: 51 +/- 0.9%). The class given is functional.
Test [6] deals with T84. The test can be described thus: Induction of cell cycle arrest in 24 hrs serum-starved human T84 cells assessed as accumulation at S phase at antiproliferative IC50 incubated for 24 hrs by propidium iodide staining based flow cytometry (reference value: 13 +/- 0.6%). Format: functional.
Test [7] has as its system T84. Nature of the test: Induction of cell cycle arrest in 24 hrs serum-starved human T84 cells assessed as accumulation at G0-G1 phase at 2 times antiproliferative IC50 incubated for 24 hrs by propidium iodide staining based flow cytometry (reference value: 65 +/- 1.1%). Format: functional.
Test [8] deals with A549. The test can be described thus: Induction of cell cycle arrest in 24 hrs serum-starved human A549 cells assessed as accumulation at G2-M phase at 2 times antiproliferative IC50 incubated for 24 hrs by propidium iodide staining based flow cytometry (reference value: 22 +/- 1.8%). The class given is functional.
The subject of test [9] is MCF7. Nature of the test: Antiproliferative activity against human MCF7 cells incubated for 3 days by sulforhodamine B assay. As to conditions: MCF7, 72 h. The class given is functional, cell-based. In outline:
as §1

In test [10] the test system is MCF7. Nature of the test: Induction of apoptosis in 24 hrs serum-starved human MCF7 cells assessed as accumulation at subG1 phase at 2 times antiproliferative IC50 incubated for 24 hrs by propidium iodide staining based flow cytometry (reference value: 4 +/- 1.1%). The class given is functional.
Test [11] relates to A549. Nature of the test: Induction of cell cycle arrest in 24 hrs serum-starved human A549 cells assessed as accumulation at S phase at 2 times antiproliferative IC50 incubated for 24 hrs by propidium iodide staining based flow cytometry (reference value: 12 +/- 0.9%). Format: functional.
Test [12] has as its system T84. Nature of the test: Induction of cell cycle arrest in 24 hrs serum-starved human T84 cells assessed as accumulation at G2-M phase at antiproliferative IC50 incubated for 24 hrs by propidium iodide staining based flow cytometry (reference value: 18 +/- 1%). The class given is functional.
The subject of test [13] is A549. The test can be described thus: Induction of cell cycle arrest in 24 hrs serum-starved human A549 cells assessed as accumulation at G2-M phase at antiproliferative IC50 incubated for 24 hrs by propidium iodide staining based flow cytometry (reference value: 22 +/- 1.8%). Format: functional.
Test [14] relates to A549. The test can be described thus: Induction of cell cycle arrest in 24 hrs serum-starved human A549 cells assessed as accumulation at S phase at antiproliferative IC50 incubated for 24 hrs by propidium iodide staining based flow cytometry (reference value: 12 +/- 0.9%). The class given is functional.
Test [15] deals with MCF7. The test can be described thus: Induction of apoptosis in 24 hrs serum-starved human MCF7 cells assessed as accumulation at subG1 phase at antiproliferative IC50 incubated for 24 hrs by propidium iodide staining based flow cytometry (reference value: 4 +/- 1.1%). The class given is functional.
For test [16], the system named is T84. The test can be described thus: Antiproliferative activity against human T84 cells incubated for 3 days by sulforhodamine B assay. The class given is functional, cell-based. Particulars: T84, 72 h. In outline:
as §1

For test [17], the system named is A549. The test can be described thus: Induction of cell cycle arrest in 24 hrs serum-starved human A549 cells assessed as accumulation at G0-G1 phase at antiproliferative IC50 incubated for 24 hrs by propidium iodide staining based flow cytometry (reference value: 62 +/- 1%). Format: functional.
The subject of test [18] is A549. The test can be described thus: Induction of apoptosis in 24 hrs serum-starved human A549 cells assessed as accumulation at subG1 phase at antiproliferative IC50 incubated for 24 hrs by propidium iodide staining based flow cytometry (reference value: 3.5 +/- 1.1%). The class given is functional.
Test [19] relates to T84. The test can be described thus: Induction of cell cycle arrest in 24 hrs serum-starved human T84 cells assessed as accumulation at G0-G1 phase at antiproliferative IC50 incubated for 24 hrs by propidium iodide staining based flow cytometry (reference value: 65 +/- 1.1%). Format: functional.
The test system of test [20] is T84. The test can be described thus: Induction of apoptosis in 24 hrs serum-starved human T84 cells assessed as accumulation at subG1 phase at 2 times antiproliferative IC50 incubated for 24 hrs by propidium iodide staining based flow cytometry (reference value: 4 +/- 0.3%). Format: functional.
The test system of test [21] is MCF7. Nature of the test: Induction of cell cycle arrest in 24 hrs serum-starved human MCF7 cells assessed as accumulation at G2-M phase at 2 times antiproliferative IC50 incubated for 24 hrs by propidium iodide staining based flow cytometry (reference value: 28 +/- 0.3%). Format: functional.
Test [22] relates to MCF7. Nature of the test: Induction of apoptosis in human MCF7 cells at antiproliferative IC50 incubated for 6 hrs by fluorescence microscopy based TUNEL DNA fragmentation assay. The class given is functional, cell-based.
Test [23] has as its system T84. Nature of the test: Induction of cell cycle arrest in 24 hrs serum-starved human T84 cells assessed as accumulation at G2-M phase at 2 times antiproliferative IC50 incubated for 24 hrs by propidium iodide staining based flow cytometry (reference value: 18 +/- 1%). Format: functional.
For test [24], the system named is A549. Nature of the test: Induction of apoptosis in 24 hrs serum-starved human A549 cells assessed as accumulation at subG1 phase at 2 times antiproliferative IC50 incubated for 24 hrs by propidium iodide staining based flow cytometry (reference value: 3.5 +/- 1.1%). Format: functional.
Test [25] relates to A549. The test can be described thus: Induction of cell cycle arrest in 24 hrs serum-starved human A549 cells assessed as accumulation at G0-G1 phase at 2 times antiproliferative IC50 incubated for 24 hrs by propidium iodide staining based flow cytometry (reference value: 62 +/- 1%). The class given is functional.
Test [26] concerns MCF7. The test can be described thus: Induction of cell cycle arrest in 24 hrs serum-starved human MCF7 cells assessed as accumulation at S phase at 2 times antiproliferative IC50 incubated for 24 hrs by propidium iodide staining based flow cytometry (reference value: 17 +/- 0.8%). The class given is functional.
Test [27] relates to T84. Nature of the test: Induction of cell cycle arrest in 24 hrs serum-starved human T84 cells assessed as accumulation at S phase at 2 times antiproliferative IC50 incubated for 24 hrs by propidium iodide staining based flow cytometry (reference value: 13 +/- 0.6%). Format: functional.
In test [28] the test system is MCF7. The test can be described thus: Induction of cell cycle arrest in 24 hrs serum-starved human MCF7 cells assessed as accumulation at S phase at antiproliferative IC50 incubated for 24 hrs by propidium iodide staining based flow cytometry (reference value: 17 +/- 0.8%). The class given is functional.
The test system of test [29] is MCF7. Nature of the test: Induction of apoptosis in human MCF7 cells at 2 times antiproliferative IC50 incubated for 6 hrs by fluorescence microscopy based TUNEL DNA fragmentation assay. Format: functional, cell-based.
The next test has as its system Trypanosoma cruzi. The test can be described thus: Antiparasitic activity against Trypanosoma cruzi. Format: functional, organism-based.

In the case of `C[C@]1(CO)CCC[C@]2(C)c3cc4c(cc3C(=O)C[C@@H]12)C(=O)C=CC4=O`, the Activity is recorded as 19% in the test on MCF7 [1]; 37% in the test with MCF7 [3]; 5.6% with T84 [4]; 24% in the test on MCF7 [5]; 15% in the test on T84 [6]; 62% in the test on T84 [7]. The Activity was found to be 17% in the test with A549 [8]; 60% in the test with MCF7 [10]; 16% in the test with A549 [11]; 17% with T84 [12]; 20% in the test on A549 [13]; 14% in the test on A549 [14]. Further, the Activity was 34% with MCF7 [15]; 63% in the test on A549 [17]; 3.9% with A549 [18]; 63% in the test on T84 [19]; 6.3% in the test on T84 [20]; 9.7% in the test with MCF7 [21]. Also, the Activity is reported as 15% in the test with T84 [23]; 8.1% in the test with A549 [24]; 59% in the test with A549 [25]; 6.4% with MCF7 [26]; 17% in the test on T84 [27]; 9.4% in the test with MCF7 [28]. The figures for the 50% inhibitory concentration (IC50) in the test with A549 [2], with MCF7 [9] and in the test on T84 [16] were 4.1 µM, 6.6 µM and 8 µM, respectively. Also, in the test with MCF7 [22], the outcome was Active.
`COc1ccc(OC)c2cc3c(cc12)C(=O)C[C@H]1[C@@](C)(CO)CCC[C@]31C`: the Activity in the test with MCF7 [1] was 17%; in the test with MCF7 [3] it was 66%; in the test on T84 [4] it was 5.7%; in the test with MCF7 [5] it was 6.9%; in the test on T84 [6] it was 15%; with T84 [7], 76%. Besides, the Activity turned out to be 8% in the test with A549 [8]; 91% in the test with MCF7 [10]; 7.5% in the test with A549 [11]; 12% in the test with T84 [12]; 14% in the test on A549 [13]; 12% in the test on A549 [14]. Also, the Activity in the test on MCF7 [15] came to 6.6%; with A549 [17], 68%; in the test with A549 [18] it was 5.7%; with T84 [19], 68%; with T84 [20], 8.2%; in the test on MCF7 [21] it was 1%. Moreover, the Activity in the test with T84 [23] worked out at 6.1%; in the test with A549 [24] it was 18%; in the test with A549 [25], 67%; with MCF7 [26], 0.7%; with T84 [27], 9.4%; with MCF7 [28] it was 11%. Besides, the IC50 with A549 [2] was determined as 21 µM; in the test on MCF7 [9], 33 µM; in the test on T84 [16] it was 42 µM. Moreover, the result in the test on MCF7 [29] was Active.
Turning to `C[C@]1(CO)CCC[C@]2(C)c3cc4c(cc3C=C[C@@H]12)C(=O)C=CC4=O`, the Activity in the test on MCF7 [1] is on record as 17%; with MCF7 [3], 39%; in the test with T84 [4], 6.2%; with MCF7 [5] it was 5%; with T84 [6], 17%; in the test on T84 [7], 71%. The Activity in the test with A549 [8] amounted to 15%; with MCF7 [10] it was 93%; in the test with A549 [11], 12%; in the test with T84 [12], 18%; in the test with A549 [13], 17%; with A549 [14], 16%. The Activity in the test with MCF7 [15] was found to be 32%; in the test on A549 [17] it was 62%; in the test with A549 [18], 4%; in the test on T84 [19], 59%; in the test on T84 [20], 14%; in the test on MCF7 [21] it was 1.7%. Further, the Activity in the test on T84 [23] is 7.1%; in the test on A549 [24], 6.1%; with A549 [25], 67%; in the test with MCF7 [26] it was 0.7%; in the test on T84 [27] it was 9%; with MCF7 [28], 12%. The IC50 with A549 [2] turned out to be 8.3 µM; in the test with MCF7 [9], 7.7 µM; with T84 [16] it was 11.5 µM. Moreover, in the test on MCF7 [22], the result was Active.
`CC1(C)CCC[C@@]2(C)c3cc4c(cc3CC[C@H]12)C(=O)C=CC4=O` [CYCLOZONARONE] displayed an IC50 in the test on Trypanosoma cruzi of 0.7 µM. That is a sub-micromolar value.
